ChEMBL document CHEMBL4819149, “A facile reaction to access novel structural sulfonyl-hybridized imidazolyl ethanols as potential DNA-targeting antibacterial agents” (Bioorg Med Chem Lett, 2021)
≈ marks a conversion by molar mass, not a printed value. Calls of active or inactive are those of the source. The rule behind the calls is not given here.

Columns and labels:
[1] = tested on: Staphylococcus aureus; assay: Antibacterial activity against Staphylococcus aureus ATCC 29213 assessed as bacterial growth inhibition by broth microdilution method; assay type: functional
Procedure, shortened: (§1)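 MIC values reported in µg/mL, determined by broth microdilution in microdilution plates.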

[2] = tested on: Pseudomonas aeruginosa; assay: Antibacterial activity against Pseudomonas aeruginosa ATCC 27853 assessed as bacterial growth inhibition by broth microdilution method; assay type: functional; procedure, shortened: as §1
[3] = tested on: Escherichia coli; assay: Antibacterial activity against Escherichia coli ATCC 25922 assessed as bacterial growth inhibition by broth microdilution method; assay type: functional; procedure, shortened: as §1
[4] = tested on: Klebsiella pneumoniae; assay: Antibacterial activity against Klebsiella pneumonia assessed as bacterial growth inhibition by broth microdilution method; assay type: functional; procedure, shortened: as §1
[5] = tested on: Enterococcus faecalis; assay: Antibacterial activity against Enterococcus faecalis assessed as bacterial growth inhibition by broth microdilution method; assay type: functional; procedure, shortened: as §1
[6] = tested on: Staphylococcus aureus; assay: Antibacterial activity against methicillin-resistant Staphylococcus aureus assessed as bacterial growth inhibition by broth microdilution method; assay type: functional
Procedure, shortened: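 MIC read by micro broth dilution; values given in μg/mL.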

[7] = tested on: Staphylococcus aureus; assay: Antibacterial activity against Staphylococcus aureus ATCC 25923 assessed as bacterial growth inhibition by broth microdilution method; assay type: functional; procedure, shortened: as §1
[8] = tested on: Pseudomonas aeruginosa; assay: Antibacterial activity against Pseudomonas aeruginosa assessed as bacterial growth inhibition by broth microdilution method; assay type: functional; procedure, shortened: as §1
[9] = tested on: Staphylococcus aureus; assay: Antibacterial activity against Staphylococcus aureus assessed as bacterial growth inhibition by broth microdilution method; assay type: functional; procedure, shortened: as §1
[10] = tested on: Acinetobacter baumannii; assay: Antibacterial activity against Acinetobacter baumannii assessed as bacterial growth inhibition by broth microdilution method; assay type: functional; procedure, shortened: as §1
[11] = tested on: Escherichia coli; assay: Antibacterial activity against Escherichia coli assessed as bacterial growth inhibition by broth microdilution method; assay type: functional; procedure, shortened: as §1
[12] = tested on: Staphylococcus aureus; assay: Antibacterial activity against methicillin-resistant Staphylococcus aureus measured after 13 passages by broth microdilution method; assay type: functional, organism-based

SMILES	MIC [1] [µg/mL]	MIC [2] [µg/mL]	MIC [3] [µg/mL]	MIC [4] [µg/mL]	MIC [5] [µg/mL]	MIC [6] [µg/mL]	MIC [7] [µg/mL]	MIC [8] [µg/mL]	MIC [9] [µg/mL]	MIC [10] [µg/mL]	MIC [11] [µg/mL]	Activity [12]
CC(=O)Nc1ccc(S(=O)(=O)CC(CO)n2ccnc2C)cc1 (stereo not drawn)	32 (≈ 94.8 µM)	64 (≈ 190 µM)	32 (≈ 94.8 µM)	128 (≈ 379 µM)	64 (≈ 190 µM)	8 (≈ 23.7 µM)	64 (≈ 190 µM)	128 (≈ 379 µM)	64 (≈ 190 µM)	16 (≈ 47.4 µM)	64 (≈ 190 µM)	–
CC(=O)Nc1ccc(S(=O)(=O)CC(CO)n2ccnc2C(C)C)cc1 (stereo not drawn)	16 (≈ 43.8 µM)	64 (≈ 175 µM)	64 (≈ 175 µM)	64 (≈ 175 µM)	32 (≈ 87.6 µM)	16 (≈ 43.8 µM)	64 (≈ 175 µM)	256 (≈ 700 µM)	128 (≈ 350 µM)	32 (≈ 87.6 µM)	64 (≈ 175 µM)	–
CC(=O)Nc1ccc(S(=O)(=O)CC(CO)n2cc(I)nc2C)cc1 (stereo not drawn)	64 (≈ 138 µM)	32 (≈ 69.1 µM)	32 (≈ 69.1 µM)	256 (≈ 553 µM)	256 (≈ 553 µM)	64 (≈ 138 µM)	64 (≈ 138 µM)	256 (≈ 553 µM)	64 (≈ 138 µM)	64 (≈ 138 µM)	64 (≈ 138 µM)	–
Cc1nc(I)cn1C(CO)CS(=O)(=O)c1ccc(N)cc1 (stereo not drawn)	64 (≈ 152 µM)	32 (≈ 76 µM)	32 (≈ 76 µM)	64 (≈ 152 µM)	64 (≈ 152 µM)	32 (≈ 76 µM)	64 (≈ 152 µM)	128 (≈ 304 µM)	64 (≈ 152 µM)	32 (≈ 76 µM)	128 (≈ 304 µM)	–
CC(C)c1nccn1C(CO)CS(=O)(=O)c1ccc(N)cc1 (stereo not drawn)	64 (≈ 198 µM)	64 (≈ 198 µM)	64 (≈ 198 µM)	64 (≈ 198 µM)	8 (≈ 24.7 µM)	16 (≈ 49.5 µM)	32 (≈ 98.9 µM)	256 (≈ 792 µM)	128 (≈ 396 µM)	32 (≈ 98.9 µM)	128 (≈ 396 µM)	–
Nc1ccc(S(=O)(=O)CC(CO)n2cnc(Br)c2)cc1 (stereo not drawn)	64 (≈ 178 µM)	32 (≈ 88.8 µM)	32 (≈ 88.8 µM)	256 (≈ 711 µM)	64 (≈ 178 µM)	16 (≈ 44.4 µM)	64 (≈ 178 µM)	256 (≈ 711 µM)	64 (≈ 178 µM)	64 (≈ 178 µM)	64 (≈ 178 µM)	–
CCn1cc(C(=O)O)c(=O)c2cc(F)c(N3CCNCC3)cc21 [NORFLOXACIN]	1 (≈ 3.13 µM)	16 (≈ 50.1 µM)	512 (≈ 1600 µM)	256 (≈ 802 µM)	256 (≈ 802 µM)	8 (≈ 25.1 µM)	1 (≈ 3.13 µM)	256 (≈ 802 µM)	8 (≈ 25.1 µM)	8 (≈ 25.1 µM)	512 (≈ 1600 µM)	inactive
CCCc1nccn1C(CO)CS(=O)(=O)c1ccc(N)cc1 (stereo not drawn)	128 (≈ 396 µM)	32 (≈ 98.9 µM)	64 (≈ 198 µM)	128 (≈ 396 µM)	32 (≈ 98.9 µM)	8 (≈ 24.7 µM)	64 (≈ 198 µM)	256 (≈ 792 µM)	128 (≈ 396 µM)	32 (≈ 98.9 µM)	64 (≈ 198 µM)	–
Cc1cn(C(CO)CS(=O)(=O)c2ccc(N)cc2)cn1 (stereo not drawn)	64 (≈ 217 µM)	32 (≈ 108 µM)	64 (≈ 217 µM)	32 (≈ 108 µM)	16 (≈ 54.2 µM)	8 (≈ 27.1 µM)	32 (≈ 108 µM)	128 (≈ 433 µM)	64 (≈ 217 µM)	16 (≈ 54.2 µM)	64 (≈ 217 µM)	–
Nc1ccc(S(=O)(=O)CC(CO)n2ccnc2)cc1 (stereo not drawn)	64 (≈ 227 µM)	64 (≈ 227 µM)	64 (≈ 227 µM)	128 (≈ 455 µM)	32 (≈ 114 µM)	16 (≈ 56.9 µM)	64 (≈ 227 µM)	256 (≈ 910 µM)	32 (≈ 114 µM)	128 (≈ 455 µM)	128 (≈ 455 µM)	–
Cc1nccn1C(CO)CS(=O)(=O)c1ccc(N)cc1 (stereo not drawn)	64 (≈ 217 µM)	64 (≈ 217 µM)	32 (≈ 108 µM)	128 (≈ 433 µM)	8 (≈ 27.1 µM)	16 (≈ 54.2 µM)	64 (≈ 217 µM)	128 (≈ 433 µM)	128 (≈ 433 µM)	16 (≈ 54.2 µM)	128 (≈ 433 µM)	–
CCCc1nccn1C(CO)CS(=O)(=O)c1ccc(NC(C)=O)cc1 (stereo not drawn)	32 (≈ 87.6 µM)	32 (≈ 87.6 µM)	64 (≈ 175 µM)	128 (≈ 350 µM)	16 (≈ 43.8 µM)	32 (≈ 87.6 µM)	64 (≈ 175 µM)	256 (≈ 700 µM)	32 (≈ 87.6 µM)	32 (≈ 87.6 µM)	64 (≈ 175 µM)	–
